Experimental data taken from ChEMBL document CHEMBL4138311, “Antitumorigenic Properties of Omega-3 Endocannabinoid Epoxides” (J Med Chem, 2018).
The source made the active and inactive calls. No cut-off for these calls is given here.

Tests used:
MG-63 [1] = assay: Induction of apoptosis in human MG63 cells at 12.5 by Annexin V-FITC/propidium iodide double staining based flow cytometry relative to control; assay type: functional
MG-63 [2] = assay: Cell cycle arrest in human MG63 cells assessed as accumulation at S phase after 24 hrs by propidium iodide-staining based flow cytometry (reference value: 20.2 +/- 1.8%); assay type: functional
143B [3] = assay: Cell cycle arrest in human 143B cells assessed as accumulation at G2 phase after 24 hrs by propidium iodide-staining based flow cytometry (reference value: 17.2 +/- 2.3%); assay type: functional
HOS [4] = assay: Induction of apoptosis in human HOS cells at 12.5 by Annexin V-FITC/propidium iodide double staining based flow cytometry relative to control; assay type: functional
HUVEC [5] = assay: Anti-angiogenic activity in HUVEC assessed as inhibition of tube formation at 0.5 to 1 uM after 5 hrs by fluorescent microscopy based matrigel assay; assay type: functional, cell-based; settings: Homo sapiens
Method in brief: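 HUVEC at passage 2 were grown to 80% confluency, and 15,000 cells were plated on Matrigel pre-set 1 h at 37 °C. Cells got vehicle, 0.5 or 1 μM compound, with no-matrix and vinblastine controls, in duplicate wells for 5 h at 37 °C. After washing, cells were stained 30 min at 37 °C. Fluorescence images were scored for tube formation with an angiogenesis analyzer.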

[6] = target: T1, Fatty-acid amide hydrolase 1 (Sus scrofa, UniProt Q9TUI8); assay: Drug metabolism in pig forebrain membranes assessed as FAAH-mediated 10,11-EDP formation by measuring hydrolysis rate per mg protein at 20 uM after 40 mins by LC-MS/MS analysis; assay type: ADME, cell membranes, Membrane
T1 sequence (Q9TUI8 whole entry): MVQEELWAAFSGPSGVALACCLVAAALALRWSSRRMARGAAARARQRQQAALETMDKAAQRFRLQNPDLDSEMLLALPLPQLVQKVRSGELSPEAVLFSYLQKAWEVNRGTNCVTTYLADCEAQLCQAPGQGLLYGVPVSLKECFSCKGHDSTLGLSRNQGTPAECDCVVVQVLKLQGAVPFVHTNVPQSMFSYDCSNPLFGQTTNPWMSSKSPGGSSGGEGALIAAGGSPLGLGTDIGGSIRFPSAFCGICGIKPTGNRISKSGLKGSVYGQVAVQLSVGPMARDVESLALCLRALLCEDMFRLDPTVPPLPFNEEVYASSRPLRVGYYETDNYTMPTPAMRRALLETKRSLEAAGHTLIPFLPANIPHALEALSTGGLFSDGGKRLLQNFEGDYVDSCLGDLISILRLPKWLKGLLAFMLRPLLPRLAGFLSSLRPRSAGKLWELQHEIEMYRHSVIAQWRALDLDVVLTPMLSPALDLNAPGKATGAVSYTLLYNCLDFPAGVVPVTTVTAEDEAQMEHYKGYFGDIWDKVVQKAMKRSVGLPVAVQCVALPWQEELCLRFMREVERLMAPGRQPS
Method in brief: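 Each 0.5 mL reaction held 5 µg membrane protein in the same buffer with 20 µM amide. Reactions were stopped at 40 min with methanol containing 1 mM PMSF and centrifuged. The supernatant was run on C18 LC-MS/MS, negative ESI, MRM for 10,11-EDP (m/z 343.0).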

143B [7] = assay: Cell cycle arrest in human 143B cells assessed as accumulation at G1 phase after 24 hrs by propidium iodide-staining based flow cytometry (reference value: 56.2 +/- 2.7%); assay type: functional
MG-63 [8] = assay: Cell cycle arrest in human MG63 cells assessed as accumulation at G2 phase after 24 hrs by propidium iodide-staining based flow cytometry (reference value: 16.9 +/- 0.01%); assay type: functional
HUVEC [9] = assay: Cytotoxicity against HUVEC assessed as reduction in cell viability at 1 uM after 24 hrs by cell-titer blue assay; assay type: cell-based; settings: human
HOS [10] = assay: Cell cycle arrest in human HOS cells assessed as accumulation at G2 phase after 24 hrs by propidium iodide-staining based flow cytometry (reference value: 15.1 +/- 0.97%); assay type: functional
HOS [11] = assay: Cell cycle arrest in human HOS cells assessed as accumulation at G1 phase after 24 hrs by propidium iodide-staining based flow cytometry (reference value: 47.8 +/- 0.7%); assay type: functional
MG-63 [12] = assay: Cell cycle arrest in human MG63 cells assessed as accumulation at G1 phase after 24 hrs by propidium iodide-staining based flow cytometry (reference value: 62.9 +/- 1.8%); assay type: functional
143B [13] = assay: Cell cycle arrest in human 143B cells assessed as accumulation at S phase after 24 hrs by propidium iodide-staining based flow cytometry (reference value: 26.6 +/- 0.4%); assay type: functional
HOS [14] = assay: Cell cycle arrest in human HOS cells assessed as accumulation at S phase after 24 hrs by propidium iodide-staining based flow cytometry (reference value: 37.1 +/- 1.6%); assay type: functional
143B [15] = assay: Induction of apoptosis in human 143B cells at 12.5 by Annexin V-FITC/propidium iodide double staining based flow cytometry relative to control; assay type: functional
143B [16] = assay: Cytotoxicity against human 143B cells assessed as reduction in cell viability at 25 uM after 24 hrs by cell-titer blue assay; assay type: functional, cell-based
143B [17] = assay: Induction of apoptosis in human 143B cells at 12.5 in presence of rimonabant by Annexin V-FITC/propidium iodide double staining based flow cytometry relative to control; assay type: functional
143B [18] = assay: Induction of apoptosis in human 143B cells at 12.5 in presence of AM 630 by Annexin V-FITC/propidium iodide double staining based flow cytometry relative to control; assay type: functional
143B [19] = assay: Antimigratory activity in human 143B cells at 5 uM measured after 10 hrs by wound-healing assay; assay type: functional, cell-based
Method in brief: (§1)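 A confluent monolayer of HOS, 143B or MG63 cells (DMEM, 10% FBS) was scratched with a pipette tip, then given fresh medium with 5 μM compound or vehicle at 37 °C, 5% CO₂. Images were taken every 2 h and wound area normalized to 100% at 0 h. Results are the ratio of wound remaining, treated to control, at 6 and 10 h.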

143B [20] = assay: Cytotoxicity against human 143B cells assessed as reduction in cell viability at 12.5 uM after 24 hrs by cell-titer blue assay; assay type: functional, cell-based
HOS [21] = assay: Antimigratory activity in human HOS cells at 5 uM after 6 to 10 hrs by wound-healing assay; assay type: functional, cell-based; method in brief: as §1
MG-63 [22] = assay: Antimigratory activity in human MG63 cells at 5 uM measured after 10 hrs by wound-healing assay; assay type: functional, cell-based; method in brief: as §1
Cannabinoid receptor 1 = Cannabinoid receptor 1 (Homo sapiens, UniProt P21554); assay: Agonist activity at N-terminal FLAG-tagged human CB1 receptor transfected in human HTLA cells assessed as induction of beta-arrestin-recruitment after 8 to 14 hrs by bright-glo luminescence based assay; assay type: functional, cell-based
Sequence of Cannabinoid receptor 1 (P21554 whole entry): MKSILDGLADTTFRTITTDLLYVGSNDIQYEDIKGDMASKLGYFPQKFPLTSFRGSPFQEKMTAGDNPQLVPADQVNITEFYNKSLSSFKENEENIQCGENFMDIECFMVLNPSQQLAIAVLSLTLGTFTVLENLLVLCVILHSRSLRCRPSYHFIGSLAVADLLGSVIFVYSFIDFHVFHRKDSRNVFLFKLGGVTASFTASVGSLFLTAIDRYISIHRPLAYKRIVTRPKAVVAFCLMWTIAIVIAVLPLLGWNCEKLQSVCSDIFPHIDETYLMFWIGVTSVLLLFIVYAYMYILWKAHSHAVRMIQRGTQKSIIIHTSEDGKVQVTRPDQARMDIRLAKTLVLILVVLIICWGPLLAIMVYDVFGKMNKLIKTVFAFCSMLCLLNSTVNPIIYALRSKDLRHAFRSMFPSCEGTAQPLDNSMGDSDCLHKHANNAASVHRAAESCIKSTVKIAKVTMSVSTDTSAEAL
Method in brief: (§2)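 HTLA cells (DMEM, 10% FBS, puromycin 2 μg/mL, hygromycin B 100 μg/mL) were seeded at 20,000 per well on poly-L-lysine and transfected after 18–24 h with CNR1 or CNR2 Tango plasmid, 0.1 μg/well. After 36–48 h they were starved 4 h in 1% dialyzed FBS, or 30 min with 1 μM AUDA for epoxides. Log-dose compound was added for 8–14 h, then Bright-Glo luminescence read. RLU was normalized to % receptor response and fitted to a dose-response curve.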

143B [23] = assay: Antimigratory activity in human 143B cells at 5 uM measured after 10 hrs in presence of CB1 receptor antagonist rimonabant by wound-healing assay; assay type: functional, cell-based
Cannabinoid receptor 2 = Cannabinoid receptor 2 (Homo sapiens, UniProt P34972); assay: Agonist activity at N-terminal FLAG-tagged human CB2 receptor transfected in human HTLA cells assessed as induction of beta-arrestin-recruitment after 8 to 14 hrs by bright-glo luminescence based assay; assay type: functional, cell-based; method in brief: as §2
Sequence of Cannabinoid receptor 2 (P34972 whole entry): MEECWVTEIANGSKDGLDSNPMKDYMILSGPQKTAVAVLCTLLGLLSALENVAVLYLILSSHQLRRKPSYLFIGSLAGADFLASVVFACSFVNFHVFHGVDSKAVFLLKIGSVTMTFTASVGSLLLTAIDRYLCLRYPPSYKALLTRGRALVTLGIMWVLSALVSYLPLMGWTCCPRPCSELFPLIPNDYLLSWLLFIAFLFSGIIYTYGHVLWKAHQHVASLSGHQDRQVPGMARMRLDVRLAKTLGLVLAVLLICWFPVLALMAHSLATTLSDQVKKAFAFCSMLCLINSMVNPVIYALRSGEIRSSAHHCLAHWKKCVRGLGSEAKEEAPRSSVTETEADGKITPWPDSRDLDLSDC

MG-63 [24] = assay: Antimigratory activity in human MG63 cells at 5 uM measured after 6 hrs by wound-healing assay; assay type: functional, cell-based; method in brief: as §1

| Compound | Activity (MG-63 [1]) | Activity (MG-63 [2]) | Activity (143B [3]) | Activity (HOS [4]) | Activity (HUVEC [5]) | Drug metabolism [6] | Activity (143B [7]) | Activity (MG-63 [8]) | Activity (HUVEC [9]) | Activity (HOS [10]) | Activity (HOS [11]) | Activity (MG-63 [12]) | Activity (143B [13]) | Activity (HOS [14]) | Activity (143B [15]) | Activity (143B [16]) | Activity (143B [17]) | Activity (143B [18]) | Activity (143B [19]) | Activity (143B [20]) | other results |
| --- | --- | --- | --- | --- | --- | --- | --- | --- | --- | --- | --- | --- | --- | --- | --- | --- | --- | --- | --- | --- | --- |
| CC/C=C\C/C=C\C/C=C\CC1OC1C/C=C\C/C=C\CCC(=O)NC(C)CO (configuration not stated) | 17.5% | 10.8% | 8.1% | 20.2% | Active | 0.99 pmol/min | 50.1% | 12.5% | Non-Toxic | 20% | 55.8% | 76.7% | 41.8% | 24.3% | 18.8% |  |  |  |  |  |  |
| CC/C=C\C/C=C\C/C=C\CC1OC1C/C=C\C/C=C\CCC(=O)NC1CC1 (configuration not stated) | 17.1% | 23.1% | 22.9% | 27.2% | Active | 5.17 pmol/min | 54.2% | 16.9% | Non-Toxic | 15.1% | 54.4% | 59.6% | 22.9% | 30.5% | 21.3% |  |  |  |  |  |  |
| CC/C=C\C/C=C\C/C=C\C/C=C\CC1OC1C/C=C\CCC(=O)NCCO (configuration not stated) | 16.4% |  |  | 17.1% |  |  |  |  |  |  |  |  |  |  | 8.75% | Active | 14.6% | 10.1% | inactive | Active | Activity (HOS [21]): inactive; Activity (MG-63 [22]): Active |
| CC/C=C\C/C=C\C/C=C\CC1OC1C/C=C\C/C=C\CCC(=O)NCCO (configuration not stated) | 26.6% | 17.9% | 21.1% | 31.1% | Active | 30 pmol/min | 50.7% | 14.4% | Non-Toxic | 12.4% | 67.2% | 67.7% | 28.9% | 20.3% | 17.92% | Active | 7.44% | 10.9% | Active | Active | EC50 (Cannabinoid receptor 1): 0.43 nM; Activity (143B [23]): inactive; EC50 (Cannabinoid receptor 2): 22.5 nM |
| CC/C=C\C/C=C\CC1OC1C/C=C\C/C=C\C/C=C\CCC(=O)NCCO (configuration not stated) | 16.9% |  |  | 19.6% |  |  |  |  |  |  |  |  |  |  | 9.95% | Active | 13.03% | 9.2% | inactive | Active | Activity (MG-63 [24]): inactive; Activity (HOS [21]): inactive; Activity (MG-63 [22]): Active |
| CC/C=C\CC1OC1C/C=C\C/C=C\C/C=C\C/C=C\CCC(=O)NCCO (configuration not stated) |  |  |  |  |  |  |  |  |  |  |  |  |  |  |  | Active |  |  |  | inactive |  |
| CCC1OC1C/C=C\C/C=C\C/C=C\C/C=C\C/C=C\CCC(=O)NCCO (configuration not stated) |  |  |  |  |  |  |  |  |  |  |  |  |  |  |  | Active |  |  |  | inactive |  |
| CC/C=C\C/C=C\C/C=C\CC1OC1C/C=C\C/C=C\CCC(=O)NCCCO (configuration not stated) | 15.2% | 19% | 23.7% | 17.1% | Active |  | 52.2% | 17.5% | Non-Toxic | 17.1% | 62.2% | 63.5% | 24% | 20.7% | 25.7% |  |  |  |  |  |  |
